Data on three molecules can be found in PMC8717467 (Chemical biology & drug design, 2020).

The subject of data set [1] is lymph node cells from type II collagen-immunized HLA-DQ8 mice. To be noted: ref A. Gokhale et al., 2013; A. S. Gokhale et al., 2015; cited from earlier work.
Data set [2] has as its system adhesion between CD2 protein-expressing T cells and CD58 protein overexpressing Caco-2 cells. The conditions noted are these: read-out: IC50 in cell adhesion assay, Jurkat/T cells and epithelial cells such as Caco-2 and OVCAR-3, ref A. Gokhale et al., 2011, 2013, A. S. Gokhale et al., 2015; cited from earlier work.
Data set [3] in a line: Chemical stability in buffers of different pH. The conditions noted are these: pH 1.5, 7.4 and 9.6 buffers, 30 days, HPLC, zero time peak area = 100%. The class given is physicochemical.
Data set [4] has as its system T cell proliferation of lymph node cells from peptide-immunized DQ8 mice. In words: Immunogenicity studies. The class given is in vivo. The conditions noted are these: LNC T-cell proliferation 10 days after immunization. Summed up:
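HLA-DQ8 mice were immunized with 200 μL of test peptide at 50 μg/mL. Ten days later, lymph nodes were harvested and made into single-cell suspensions. The lymph node cells were challenged in vitro with a range of peptide concentrations to measure T-cell proliferation. ConA (1 μg/mL) served as positive control. Results are stimulation index versus peptide concentration; an index above 2 counted as positive.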

The target in data set [5] is T1, adhesion between Jurkat cells (CD2 protein) and HFLS-RA cells (CD58 protein) (Homo sapiens, UniProt P19256).
T1 sequence (P19256 29-250): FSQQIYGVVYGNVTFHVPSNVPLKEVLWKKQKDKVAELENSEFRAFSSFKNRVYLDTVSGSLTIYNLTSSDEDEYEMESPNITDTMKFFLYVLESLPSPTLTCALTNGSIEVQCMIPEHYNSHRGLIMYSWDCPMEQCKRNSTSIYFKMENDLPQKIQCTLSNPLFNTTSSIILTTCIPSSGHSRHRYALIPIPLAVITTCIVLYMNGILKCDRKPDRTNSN
T1 sequence (P06729 25-351 partner): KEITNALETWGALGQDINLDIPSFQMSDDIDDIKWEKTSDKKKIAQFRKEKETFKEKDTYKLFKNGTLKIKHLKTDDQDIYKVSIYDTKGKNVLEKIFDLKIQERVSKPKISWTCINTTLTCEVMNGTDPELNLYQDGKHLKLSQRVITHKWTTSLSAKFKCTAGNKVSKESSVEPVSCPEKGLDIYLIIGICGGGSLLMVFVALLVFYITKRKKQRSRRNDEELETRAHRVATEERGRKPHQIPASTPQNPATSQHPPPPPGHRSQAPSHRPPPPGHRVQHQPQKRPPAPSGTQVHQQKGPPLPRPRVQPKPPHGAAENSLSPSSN
The conditions noted are these: read-out: IC50, Jurkat cell - HFLS-RA cell adhesion assay.

The target of data set [6] is T2, adhesion between Jurkat cells (CD2) and OVCAR-3 cells (CD58) (Homo sapiens, UniProt P19256).
T2 sequence (P19256 29-250): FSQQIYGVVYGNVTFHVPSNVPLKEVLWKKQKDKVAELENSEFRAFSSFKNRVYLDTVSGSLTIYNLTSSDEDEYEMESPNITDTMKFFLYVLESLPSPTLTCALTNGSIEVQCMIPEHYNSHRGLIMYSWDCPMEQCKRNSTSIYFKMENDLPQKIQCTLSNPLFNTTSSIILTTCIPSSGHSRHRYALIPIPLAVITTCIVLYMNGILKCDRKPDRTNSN
T2 sequence (P06729 25-351 partner): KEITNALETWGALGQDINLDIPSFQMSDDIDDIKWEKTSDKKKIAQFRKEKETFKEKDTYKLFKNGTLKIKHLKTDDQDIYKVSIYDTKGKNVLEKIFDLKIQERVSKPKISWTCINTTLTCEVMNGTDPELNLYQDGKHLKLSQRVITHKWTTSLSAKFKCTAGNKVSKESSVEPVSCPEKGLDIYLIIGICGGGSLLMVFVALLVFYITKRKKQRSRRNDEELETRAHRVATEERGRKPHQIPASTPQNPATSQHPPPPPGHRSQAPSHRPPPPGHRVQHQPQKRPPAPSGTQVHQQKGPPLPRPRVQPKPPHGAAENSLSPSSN
The conditions noted are these: read-out: IC50, Jurkat cell-OVCAR-3 cell adhesion assay.

The nature of a further data set: Thermal stability. It counts as physicochemical. Summed up: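 CD spectra of the peptide in water were recorded from 25 to 85 °C in 5 °C steps, 4 scans per temperature, 185–320 nm. Samples from 25, 55 and 85 °C were checked by mass spectrometry. Separately, peptide was incubated 30 min at 25, 55 or 85 °C, then run on C-18 HPLC and reported as relative peak area from triplicate experiments.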

The next data set deals with T3, CD58 adhesion domain (Homo sapiens, UniProt P19256).
T3 chain: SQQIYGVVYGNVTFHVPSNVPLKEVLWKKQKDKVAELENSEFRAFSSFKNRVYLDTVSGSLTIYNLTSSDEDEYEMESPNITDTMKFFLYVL
In words: SPR.

Bridge positions count the residues as written; N and C are the ends. Peptide text beside a SMILES is read from it.

As for `CC[C@H](C)[C@@H]1NC(=O)[C@H](CC(=O)O)NC(=O)[C@H](CC(=O)O)NC(=O)[C@@H]2CCCN2C(=O)[C@H]2CCCN2C(=O)[C@H](CC(=O)O)NC(=O)[C@H](Cc2ccc(O)cc2)NC(=O)[C@H]([C@@H](C)CC)NC(=O)[C@H](CO)NC(=O)[C@H](CCCCN)NC1=O` [Peptide 6], the “T cell immune response in cells derived from transgenic mice that develop arthritis” value in data set [1] was “suppress the T cell immune response”. The IC50 in data set [2] was 6.9 nM.
With `C[C@@H]1NC(=O)[C@@H]2CSSC[C@H](NC(=O)[C@H](CC(=O)O)NC(=O)[C@H](CC(=O)O)NC(=O)CNC(=O)[C@H](CC(=O)O)NC(=O)[C@H](Cc3ccc(O)cc3)NC1=O)C(=O)N[C@@H](CCCCN)C(=O)N[C@@H](CO)C(=O)N[C@@H](C)C(=O)N1CCC[C@H]1C(=O)N1CCC[C@H]1C(=O)N[C@@H](CO)C(=O)N2` [SFTI-a1] (cyclo(APPSCAYDGDDCKS); disulfide 5-12), in data set [3], the “Chemical stability: degradation in buffers” value is recorded as “not degraded significantly”. The Immunogenicity result in data set [4] is recorded as “not immunogenic”. Moreover, the IC50 in data set [5] is 37.2 ± 1.02 nM; in data set [6], 23.3 ± 4.62 nM. Further, the “Thermal stability: change of CD spectra with temperature” value in the data set “Thermal stability” (in water, 25 to 85 °C in 5 °C steps, CD) is on record as “not significantly changed”. In addition, in “Thermal stability” (incubated at 55 and 85 °C for 30 min, HPLC C-18, triplicate experiments), the “Thermal stability: change in HPLC peak area” value is on record as “no significant change in HPLC peak area”. In addition, the “Thermal stability: mass spectrometric analysis” value in the data set “Thermal stability” (samples incubated at different temperatures (25, 55, 85 °C) in solution) is “no change in its mass”.

B1: SFTI-a1 (peptide)
chain: cyclo(CKSAPPSCAYDGDD)
modifications: disulfide 1-8
SMILES: C[C@@H]1NC(=O)[C@@H]2CSSC[C@H](NC(=O)[C@H](CC(=O)O)NC(=O)[C@H](CC(=O)O)NC(=O)CNC(=O)[C@H](CC(=O)O)NC(=O)[C@H](Cc3ccc(O)cc3)NC1=O)C(=O)N[C@@H](CCCCN)C(=O)N[C@@H](CO)C(=O)N[C@@H](C)C(=O)N1CCC[C@H]1C(=O)N1CCC[C@H]1C(=O)N[C@@H](CO)C(=O)N2
In the data set with CD58 adhesion domain, B1 yielded an equilibrium dissociation constant (Kd) of 320 nM.
